In ChEMBL document CHEMBL1667800, “Synthesis, DNA/RNA affinity and antitumour activity of new aromatic diamidines linked by 3,4-ethylenedioxythiophene” (Eur J Med Chem, 2011):
Active and inactive are the calls of the source. The rule behind the calls is not given here.

Columns and labels:
Calf thymus DNA [1] = experiment: Binding affinity to calf thymus DNA assessed as DNA CD band at compound over DNA molar ratio of > 0.3 by circular dichroism titration; format: nucleic-acid assay; conditions: Bos taurus
Summary of the method: (§1)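 CD titration of polynucleotide (2.0 × 10^-5 mol dm^-3, as phosphate) with added compound over a range of r = [compound]/[polynucleotide]. Na-cacodylate buffer, pH 7.0, I = 0.05 mol dm^-3, 1 cm quartz cuvette. ct-DNA was sonicated and filtered before use. Changes in the polynucleotide CD band and induced CD bands were followed.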

Calf thymus DNA [2] = experiment: Binding affinity to calf thymus DNA minor groove assessed as DNA CD band at compound over DNA molar ratio of < 0.2 by circular dichroism titration; format: nucleic-acid assay; conditions: Bos taurus; summary of the method: as §1
Nucleic Acid [3] = experiment: Binding affinity to ds-RNA assessed as RNA CD band at compound over RNA molar ratio of < 0.2 by circular dichroism titration; format: nucleic-acid assay; summary of the method: as §1
Calf thymus DNA [4] = experiment: Binding affinity to calf thymus DNA assessed as melting temperature at compound over DNA molar ratio of 0.1 at pH 7 by thermal denaturation assay; format: nucleic-acid assay; conditions: Bos taurus
Summary of the method: (§2)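 Thermal melting of ds-polynucleotide (ct-DNA or poly A-poly U) alone and with compound at the given r, Na-cacodylate pH 7.0, I = 0.05 mol dm^-3. Absorbance at 260 nm was followed versus temperature, with compound absorbance subtracted and the curve normalized. Tm was taken from the first-derivative maximum or by tangent. ΔTm = Tm(complex) − Tm(free nucleic acid).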

Calf thymus DNA [5] = experiment: Binding affinity to calf thymus DNA assessed as melting temperature at compound over DNA molar ratio of 0.2 at pH 7 by thermal denaturation assay; format: nucleic-acid assay; conditions: Bos taurus; summary of the method: as §2
Calf thymus DNA [6] = experiment: Binding affinity to calf thymus DNA assessed as melting temperature at compound over DNA molar ratio of 0.3 at pH 7 by thermal denaturation assay; format: nucleic-acid assay; conditions: Bos taurus; summary of the method: as §2
Nucleic Acid [7] = experiment: Binding affinity to polu A-poly U assessed as melting temperature at compound over DNA molar ratio of 0.3 at pH 7 by thermal denaturation assay; format: nucleic-acid assay; summary of the method: as §2
MCF7 = experiment: Cytotoxicity against human MCF7 cells after 72 hrs by MTT assay; format: functional; conditions: MCF7, 72 h
Summary of the method: (§3)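 Cells were seeded at 2 × 10^4 cells/mL and attached overnight at 37 °C, 5% CO2. They were then exposed for 72 h to compounds from aqueous stocks (working solutions 10^-3–10^-6 mol dm^-3). MTT was added for 4 h at 37 °C, formazan dissolved in DMSO, and absorbance read at 570 nm. GI50 is the mean ± SD of three independent experiments run in triplicate.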

NCI-H358 = experiment: Cytotoxicity against human NCI-H358 cells after 72 hrs by MTT assay; format: functional; conditions: NCI-H358, 72 h; summary of the method: as §3
Caco-2 = experiment: Cytotoxicity against human Caco2 cells after 72 hrs by MTT assay; format: functional; conditions: Caco-2, 72 h; summary of the method: as §3
HEp-2 = experiment: Cytotoxicity against human Hep2 cells after 72 hrs by MTT assay; format: functional; conditions: HEp-2, 72 h; summary of the method: as §3
HeLa [8] = experiment: Cytotoxicity against human HeLa cells after 72 hrs by MTT assay; format: functional; summary of the method: as §3
AGS = experiment: Cytotoxicity against human AGS cells after 72 hrs by MTT assay; format: functional; summary of the method: as §3
MIA PaCa-2 = experiment: Cytotoxicity against human MIAPaCa2 cells after 72 hrs by MTT assay; format: functional; conditions: MIA PaCa-2, 72 h; summary of the method: as §3
[9] = Cytotoxicity against MDCK cells after 72 hrs by MTT assay; format: cell-based, Canis lupus familiaris; conditions: dog; summary of the method: as §3
Calf thymus DNA [10] = experiment: Binding affinity to calf thymus DNA assessed as hyperchromic effect at compound over DNA molar ratio of 0.2 by UV-Vis spectra; format: nucleic-acid assay; conditions: Bos taurus; in the assay text read “hypochromic effect” for “hyperchromic effect”
Summary of the method: (§4)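 UV-Vis titration of compound (c = 1.97 × 10^-5 mol dm^-3 in the shown example) with ct-DNA. Na-cacodylate buffer, pH 7.0, I = 0.05 mol dm^-3, 1 cm quartz cuvette. Absorbance at the maximum was tracked against c(ct-DNA). Ks and n were obtained by non-linear least-squares Scatchard fitting.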

Calf thymus DNA [11] = experiment: Binding affinity to calf thymus DNA assessed as batochromic effect at compound over DNA molar ratio of 0.2 by UV-Vis spectra; format: nucleic-acid assay; conditions: Bos taurus; summary of the method: as §4
Calf thymus DNA [12] = experiment: Binding affinity to calf thymus DNA assessed as batochromic effect at compound over DNA molar ratio of 0.2 by fluorimetric titration; format: nucleic-acid assay; conditions: Bos taurus
Summary of the method: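 Fluorimetric titration of compound (about 1.0 × 10^-6 mol dm^-3) with ct-DNA. Excitation above 360 nm to avoid inner-filter effects. Na-cacodylate buffer, pH 7.0, I = 0.05 mol dm^-3. Emission at the maximum was plotted against c(ct-DNA). Ks and n were obtained by non-linear Scatchard fitting.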

Calf thymus DNA [13] = experiment: Binding affinity to calf thymus DNA assessed as DNA CD band at compound over DNA molar ratio of > 0.2 by circular dichroism titration; format: nucleic-acid assay; conditions: Bos taurus; summary of the method: as §1
HeLa [14] = experiment: Induction of cell cycle arrest in human HeLa assessed as accumulation at G0/G1-phase at 5x10'-6 M after 24 hrs by FACS analysis (RVb = 62.2+/-4.4%); format: functional
HeLa [15] = experiment: Induction of cell cycle arrest in human HeLa assessed as accumulation at G0/G1-phase at 5x10'-6 M after 48 hrs by FACS analysis (RVb = 61.2+/-2.3%); format: functional
HeLa [16] = experiment: Induction of cell cycle arrest in human HeLa assessed as accumulation at G0/G1-phase at 5x10'-6 M after 72 hrs by FACS analysis (RVb = 63.4+/-3.2%); format: functional
HeLa [17] = experiment: Induction of cell cycle arrest in human HeLa assessed as accumulation at S-phase at 5x10'-6 M after 24 hrs by FACS analysis (RVb = 27.7+/-4.2%); format: functional
HeLa [18] = experiment: Induction of cell cycle arrest in human HeLa assessed as accumulation at S-phase at 5x10'-6 M after 48 hrs by FACS analysis (RVb = 30.4+/-3.7%); format: functional
HeLa [19] = experiment: Induction of cell cycle arrest in human HeLa assessed as accumulation at S-phase at 5x10'-6 M after 72 hrs by FACS analysis (RVb = 28.8+/-3.2%); format: functional
HeLa [20] = experiment: Induction of cell cycle arrest in human HeLa assessed as accumulation at G2/M-phase at 5x10'-6 M after 24 hrs by FACS analysis (RVb = 10.1+/-3.4%); format: functional
HeLa [21] = experiment: Induction of cell cycle arrest in human HeLa assessed as accumulation at G2/M-phase at 5x10'-6 M after 48 hrs by FACS analysis (RVb = 8.4+/-3.9%); format: functional
HeLa [22] = experiment: Induction of cell cycle arrest in human HeLa assessed as accumulation at G2/M-phase at 5x10'-6 M after 72 hrs by FACS analysis (RVb = 7.8+/-3.1%); format: functional
HeLa [23] = experiment: Induction of cell cycle arrest in human HeLa assessed as accumulation at G0/G1-phase at 1x10'-6 M after 24 hrs by FACS analysis (RVb = 62.2+/-4.4%); format: functional
HeLa [24] = experiment: Induction of cell cycle arrest in human HeLa assessed as accumulation at G0/G1-phase at 1x10'-6 M after 48 hrs by FACS analysis (RVb = 61.2+/-2.3%); format: functional
HeLa [25] = experiment: Induction of cell cycle arrest in human HeLa assessed as accumulation at G0/G1-phase at 1x10'-6 M after 72 hrs by FACS analysis (RVb = 63.4+/-3.2%); format: functional
HeLa [26] = experiment: Induction of cell cycle arrest in human HeLa assessed as accumulation at S-phase at 1x10'-6 M after 24 hrs by FACS analysis (RVb = 27.7+/-4.2%); format: functional
HeLa [27] = experiment: Induction of cell cycle arrest in human HeLa assessed as accumulation at S-phase at 1x10'-6 M after 48 hrs by FACS analysis (RVb = 30.4+/-3.7%); format: functional
HeLa [28] = experiment: Induction of cell cycle arrest in human HeLa assessed as accumulation at S-phase at 1x10'-6 M after 72 hrs by FACS analysis (RVb = 28.8+/-3.2%); format: functional
HeLa [29] = experiment: Induction of cell cycle arrest in human HeLa assessed as accumulation at G2/M-phase at 1x10'-6 M after 24 hrs by FACS analysis (RVb = 10.1+/-3.4%); format: functional
HeLa [30] = experiment: Induction of cell cycle arrest in human HeLa assessed as accumulation at G2/M-phase at 1x10'-6 M after 48 hrs by FACS analysis (RVb = 8.4+/-3.9%); format: functional
HeLa [31] = experiment: Induction of cell cycle arrest in human HeLa assessed as accumulation at G2/M-phase at 1x10'-6 M after 72 hrs by FACS analysis (RVb = 7.8+/-3.1%); format: functional
Calf thymus DNA [32] = experiment: Binding affinity to calf thymus DNA assessed as hyperchromic effect at compound over DNA molar ratio of 0.5 by UV-Vis spectra; format: nucleic-acid assay; conditions: Bos taurus; in the assay text read “hypochromic effect” for “hyperchromic effect”; summary of the method: as §4

Activity (Calf thymus DNA [1])	Activity (Calf thymus DNA [2])	Activity (Nucleic Acid [3])	ΔTm (Calf thymus DNA [4])	ΔTm (Calf thymus DNA [5])	ΔTm (Calf thymus DNA [6])	ΔTm (Nucleic Acid [7])	Activity (Calf thymus DNA [10])	Activity (Calf thymus DNA [11])	Activity (Calf thymus DNA [12])	SMILES	GI50 (MCF7)	GI50 (NCI-H358)	GI50 (Caco-2)	GI50 (HEp-2)	GI50 (HeLa [8])	GI50 (AGS)	GI50 (MIA PaCa-2)	GI50 at 72 h [9]	other results
Active	Active	inactive	9 °C	9 °C	15 °C	5.2 °C	Active	Active	Active	CC(C)CNC(=N)c1ccc(-c2sc(-c3ccc(C(=N)NCC(C)C)cc3)c3c2OCCO3)cc1	7.3 µM	73.3 µM	42.8 µM	9.9 µM	18.8 µM	59.3 µM	4.9 µM	59.7 µM	–
Active	Active	inactive	12.3 °C	15.2 °C	> 16 °C	1.4 °C	Active	Active	Active	N=C(NC1CCCC1)c1ccc(-c2sc(-c3ccc(C(=N)NC4CCCC4)cc3)c3c2OCCO3)cc1	7.8 µM	62.2 µM	41 µM	61.3 µM	26.7 µM	45 µM	10.9 µM	50 µM	–
Active	Active	inactive	11.8 °C	> 16 °C	> 16 °C	8.2 °C	Active	Active	Active	c1cc(-c2sc(-c3ccc(C4=NCCCN4)cc3)c3c2OCCO3)ccc1C1=NCCCN1	8.4 µM	98.7 µM	101 µM	97.7 µM	97.5 µM	81.7 µM	64.7 µM	82 µM	–
–	Active	–	10.8 °C	14.3 °C	> 16 °C	17 °C	–	Active	Active	Cl.Cl.c1cc(-c2sc(-c3ccc(C4=NCCN4)cc3)c3c2OCCO3)ccc1C1=NCCN1	2.7 µM	4.1 µM	3.1 µM	3 µM	1.5 µM	4.3 µM	9 µM	17 µM	Activity (Calf thymus DNA [13]): Active; Activity (HeLa [14]): 53.3%; Activity (HeLa [15]): 44.2%; Activity (HeLa [16]): 46.4%; Activity (HeLa [17]): 29.1%; Activity (HeLa [18]): 37.3%; Activity (HeLa [19]): 32.5%; Activity (HeLa [20]): 17.6%; Activity (HeLa [21]): 18.5%; Activity (HeLa [22]): 21.1%; Activity (HeLa [23]): 55.4%; Activity (HeLa [24]): 59.6%; Activity (HeLa [25]): 62.2%; Activity (HeLa [26]): 30.2%; Activity (HeLa [27]): 33.1%; Activity (HeLa [28]): 25.9%; Activity (HeLa [29]): 14.4%; Activity (HeLa [30]): 7.3%; Activity (HeLa [31]): 11.9%; Activity (Calf thymus DNA [32]): Active
